Data taken from ChEMBL document CHEMBL1123321, “Synthesis and evaluation of 2-substituted 1-methyl-1-(4-tolylsulfonyl)hydrazines as antineoplastic agents” (1986).

What was measured:
Assay type in all cases: functional
Mus musculus [1] = assay: Compound was evaluated for antineoplastic activity against mice bearing […], Optimum effective daily dose administered once daily for 6 consecutive days
Procedure, shortened: (§1)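 B16 melanoma tissue was dispersed in serum-free Fischer's medium (1 g per 5 mL), and 0.2 mL was implanted ip per mouse. Starting 24 h after implantation, drug was given ip once daily for 6 days across a range of doses, as a suspension in 20% aq. Tween 80 and isotonic saline. Groups were five mice; vehicle controls were included. %T/C was mean survival time of treated over control ×100.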

Mus musculus [2] = species: Mus musculus; assay: Compound was evaluated for antineoplastic activity against mice bearing L1210 leukemia. Average change in body weight from onset to termination of therapy..
Procedure, shortened: (§2)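 In L1210-bearing mice, dosing was ip once daily for 6 days, beginning 24 h after implantation, with groups of five. The vehicle was a Tween 80/saline suspension. Body weight was recorded, and the read-out was the mean % change in body weight from the start to the end of therapy.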

Mus musculus [3] = species: Mus musculus; assay: Compound was evaluated for antineoplastic activity against mice bearing L1210 leukemia.
Procedure, shortened: (§3)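 L1210 leukemia was carried and implanted ip in mice as in earlier work. Starting 24 h after implantation, drug was given ip once daily for 6 days across a range of doses, as a Tween 80/saline suspension. Survival was scored as %T/C, the mean survival of treated over control ×100.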

Mus musculus [4] = assay: Compound was evaluated for antineoplastic activity against mice bearing L1210 leukemia. Optimum effective daily dose administered once daily for 6 consecutive days; procedure, shortened: as §3
Mus musculus [5] = species: Mus musculus; assay: Compound was evaluated for antineoplastic activity against mice bearing B6 melanoma.; procedure, shortened: as §1
Mus musculus [6] = species: Mus musculus; assay: Compound was evaluated for antineoplastic activity against mice bearing B16 melanoma; procedure, shortened: as §1
Mus musculus [7] = assay: Compound was evaluated for antineoplastic activity against mice bearing B16 melanoma, optimum effective daily dose administered once daily for 6 consecutive days; procedure, shortened: as §1
Mus musculus [8] = assay: Compound was evaluated for antineoplastic activity against mice bearing L1210 leukemia, optimum effective daily dose administered once daily for 6 consecutive days; procedure, shortened: as §3
Mus musculus [9] = species: Mus musculus; assay: Compound was evaluated for antineoplastic activity against mice bearing L1210 leukemia. Average change in body weight from onset to termination of therapy; procedure, shortened: as §2
Mus musculus [10] = species: Mus musculus; assay: Compound was evaluated for antineoplastic activity against mice bearing B16 melanoma.; procedure, shortened: as §1

Cc1ccc(S(=O)(=O)N(C)NSc2ccccc2[N+](=O)[O-])cc1
OD (Mus musculus [1]): 100 mg/kg
Average change in body weight (Mus musculus [2]): 15.5%
T/C (Mus musculus [3]): 151%
OD (Mus musculus [4]): 50 mg/kg
Average change in body weight (Mus musculus [5]): -2%
T/C (Mus musculus [5]): 99%

Cc1ccc(S(=O)(=O)N(C)NP(=O)(Oc2ccccc2)Oc2ccccc2)cc1
OD (Mus musculus [1]): 100 mg/kg
Average change in body weight (Mus musculus [2]): 20.9%
T/C (Mus musculus [3]): 99%
OD (Mus musculus [4]): 150 mg/kg
Average change in body weight (Mus musculus [5]): 7.4%
T/C (Mus musculus [5]): 91%

Cc1ccc(S(=O)(=O)N(C)NC(=O)c2ccccc2)cc1
OD (Mus musculus [1]): 150 mg/kg
Average change in body weight (Mus musculus [2]): 7.5%
T/C (Mus musculus [3]): 167%
OD (Mus musculus [4]): 50 mg/kg
Average change in body weight (Mus musculus [5]): 6.8%
T/C (Mus musculus [5]): 96%

CCS(=O)(=O)NN(C)S(=O)(=O)c1ccc(C)cc1
Average change in body weight (Mus musculus [6]): -1.1%
OD (Mus musculus [7]): 50 mg/kg

Cc1ccc(S(=O)(=O)N(C)NC(=O)c2ccc([N+](=O)[O-])cc2)cc1
OD (Mus musculus [1]): 50 mg/kg
Average change in body weight (Mus musculus [2]): -6.3%
T/C (Mus musculus [3]): 133%
OD (Mus musculus [4]): 100 mg/kg
Average change in body weight (Mus musculus [5]): 3.9%
T/C (Mus musculus [5]): 97%

Cc1ccc(S(=O)(=O)N(C)NS(C)(=O)=O)cc1
Average change in body weight (Mus musculus [6]): -1.9%
OD (Mus musculus [8]): 30 mg/kg
Average change in body weight (Mus musculus [9]): -7.9%
OD (Mus musculus [7]): 10 mg/kg

Cc1ccc(S(=O)(=O)N(C)NC(=O)/C=C/c2ccccc2)cc1
OD (Mus musculus [1]): 150 mg/kg
Average change in body weight (Mus musculus [2]): 14.8%
T/C (Mus musculus [3]): 94%
OD (Mus musculus [4]): 50 mg/kg
Average change in body weight (Mus musculus [5]): 1.8%
T/C (Mus musculus [5]): 94%

Cc1ccc(S(=O)(=O)N(C)NS(=O)(=O)Cc2ccccc2)cc1
Average change in body weight (Mus musculus [6]): -2.4%
Max T/C (Mus musculus [6]): 172%
OD (Mus musculus [8]): 50 mg/kg
Average change in body weight (Mus musculus [9]): 10.8%
OD (Mus musculus [7]): 50 mg/kg

Cc1ccc(S(=O)(=O)N(C)NP(=O)(c2ccccc2)c2ccccc2)cc1
OD (Mus musculus [1]): 150 mg/kg
Average change in body weight (Mus musculus [2]): 5.8%
T/C (Mus musculus [3]): 100%
OD (Mus musculus [4]): 50 mg/kg
Average change in body weight (Mus musculus [5]): 0.7%
T/C (Mus musculus [5]): 112%

Cc1ccc(S(=O)(=O)NN(C)S(=O)(=O)c2ccc(C)cc2)cc1
OD (Mus musculus [8]): 50 mg/kg
Average change in body weight (Mus musculus [10]): -2.7%
Average change in body weight (Mus musculus [9]): 3.7%
OD (Mus musculus [7]): 150 mg/kg
